In ChEMBL document CHEMBL4251664, “Biocompatible Boron-Containing Prodrugs of Belinostat for the Potential Treatment of Solid Tumors” (ACS Med Chem Lett, 2018):

Columns and labels:
[1] = Drug uptake in tumor of ovariectomized nu/nu mouse implanted with human MCF7 cells assessed as belinostat level at 10 mg/kg, sc administered once daily for 22 days measured post last dose by HPLC-MS/MS analysis; format: ADME, organism-based, Neoplasm; conditions: in vivo, 528 h
Procedure, shortened: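 After 22 days of 10 mg/kg/day subcutaneous dosing in MCF-7 xenograft mice, animals were sacrificed. Tumours were excised, homogenized and extracted, then analysed by HPLC–MS/MS for belinostat and the free boronic acid. Results are expressed as ng/g tissue.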

[2] = test system: MDA-MB-231; test: Prodrug conversion in human MDA-MB-231 cells assessed as belinostat level after 5 days by UHPLC-MS/MS analysis; format: ADME, cell-based; conditions: mda-mb-231, 120 h
Procedure, shortened: (§1)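 MDA-MB-231 or HeLa cells were incubated with the pinacol boronate prodrug, and culture medium was sampled daily from day 1 to day 6. The prodrug, boronic acid forms and belinostat were separated, identified and quantified by HPLC coupled to an Orbitrap mass spectrometer. Results are in ng/mL as mean ± SEM of triplicate experiments.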

[3] = test system: MDA-MB-231; test: Prodrug conversion in human MDA-MB-231 cells assessed as belinostat level after 6 days by UHPLC-MS/MS analysis; format: ADME, cell-based; conditions: mda-mb-231, 144 h; procedure, shortened: as §1
[4] = test system: A549; test: Antiproliferative activity against human A549 cells after 72 hrs by resazurin dye based fluorescence assay; format: functional, cell-based; conditions: A549, 72 h
[5] = test system: MDA-MB-231; test: Prodrug conversion in human MDA-MB-231 cells assessed as belinostat level after 3 days by UHPLC-MS/MS analysis; format: ADME, cell-based; conditions: mda-mb-231, 72 h; procedure, shortened: as §1
[6] = test system: HeLa; test: Prodrug conversion in human HeLa cells assessed as belinostat level after 1 day by UHPLC-MS/MS analysis; format: ADME, cell-based; conditions: 24 h; procedure, shortened: as §1
[7] = test system: HeLa; test: Prodrug conversion in human HeLa cells assessed as belinostat level after 6 days by UHPLC-MS/MS analysis; format: ADME, cell-based; conditions: 144 h; procedure, shortened: as §1
[8] = test system: HeLa; test: Prodrug conversion in human HeLa cells assessed as (E)-4-((3-(3-(N-phenylsulfamoyl)phenyl)acrylamidooxy)methyl)phenylboronic acid level after 6 days by UHPLC-MS/MS analysis; format: ADME, cell-based; conditions: 144 h; procedure, shortened: as §1
[9] = test system: HeLa; test: Prodrug conversion in human HeLa cells assessed as belinostat level after 2 days by UHPLC-MS/MS analysis; format: ADME, cell-based; conditions: 48 h; procedure, shortened: as §1
[10] = test system: MCF-10A; test: Cytotoxicity against human MCF10A cells assessed as reduction in cell proliferation at 10 uM after 72 hrs by resazurin dye based fluorescence assay
[11] = test system: MCF7; test: Antitumor activity against human MCF7 cells implanted in ovariectomized nu/nu mouse assessed as tumor growth inhibition at 10 mg/kg, sc administered once daily for 22 days measured post last dose relative to control; format: functional; conditions: 528 h, read-out: TGI
[12] = test system: MDA-MB-231; test: Prodrug conversion in human MDA-MB-231 cells assessed as belinostat level after 1 day by UHPLC-MS/MS analysis; format: ADME, cell-based; conditions: mda-mb-231, 24 h; procedure, shortened: as §1
[13] = test system: MCF7; test: Antitumor activity against human MCF7 cells implanted in ovariectomized nu/nu mouse assessed as tumor volume at 10 mg/kg, sc administered once daily for 22 days measured on day 12 during compound dosing (reference value: 869 +/- 173 mm3); format: functional
[14] = test system: HeLa; test: Prodrug conversion in human HeLa cells assessed as belinostat level after 4 days by UHPLC-MS/MS analysis; format: ADME, cell-based; conditions: 96 h; procedure, shortened: as §1
[15] = test system: HeLa; test: Prodrug conversion in human HeLa cells assessed as (E)-4-((3-(3-(N-phenylsulfamoyl)phenyl)acrylamidooxy)methyl)phenylboronic acid level after 3 days by UHPLC-MS/MS analysis; format: ADME, cell-based; conditions: 72 h; procedure, shortened: as §1
[16] = test system: MCF7; test: Antitumor activity against human MCF7 cells implanted in ovariectomized nu/nu mouse assessed as tumor volume at 10 mg/kg, sc administered once daily for 22 days measured post last dose relative to control; format: functional
[17] = test system: HeLa; test: Prodrug conversion in human HeLa cells assessed as (E)-4-((3-(3-(N-phenylsulfamoyl)phenyl)acrylamidooxy)methyl)phenylboronic acid level after 2 days by UHPLC-MS/MS analysis; format: ADME, cell-based; conditions: 48 h; procedure, shortened: as §1
[18] = test system: MDA-MB-231; test: Prodrug conversion in human MDA-MB-231 cells assessed as belinostat level after 2 days by UHPLC-MS/MS analysis; format: ADME, cell-based; conditions: mda-mb-231, 48 h; procedure, shortened: as §1
[19] = biological target: T1, Protein deacetylase HDAC6 (Homo sapiens, UniProt Q9UBN7); test: Inhibition of human HDAC6 using RHKK(Ac)AMC as substrate
T1 sequence (Q9UBN7 whole entry): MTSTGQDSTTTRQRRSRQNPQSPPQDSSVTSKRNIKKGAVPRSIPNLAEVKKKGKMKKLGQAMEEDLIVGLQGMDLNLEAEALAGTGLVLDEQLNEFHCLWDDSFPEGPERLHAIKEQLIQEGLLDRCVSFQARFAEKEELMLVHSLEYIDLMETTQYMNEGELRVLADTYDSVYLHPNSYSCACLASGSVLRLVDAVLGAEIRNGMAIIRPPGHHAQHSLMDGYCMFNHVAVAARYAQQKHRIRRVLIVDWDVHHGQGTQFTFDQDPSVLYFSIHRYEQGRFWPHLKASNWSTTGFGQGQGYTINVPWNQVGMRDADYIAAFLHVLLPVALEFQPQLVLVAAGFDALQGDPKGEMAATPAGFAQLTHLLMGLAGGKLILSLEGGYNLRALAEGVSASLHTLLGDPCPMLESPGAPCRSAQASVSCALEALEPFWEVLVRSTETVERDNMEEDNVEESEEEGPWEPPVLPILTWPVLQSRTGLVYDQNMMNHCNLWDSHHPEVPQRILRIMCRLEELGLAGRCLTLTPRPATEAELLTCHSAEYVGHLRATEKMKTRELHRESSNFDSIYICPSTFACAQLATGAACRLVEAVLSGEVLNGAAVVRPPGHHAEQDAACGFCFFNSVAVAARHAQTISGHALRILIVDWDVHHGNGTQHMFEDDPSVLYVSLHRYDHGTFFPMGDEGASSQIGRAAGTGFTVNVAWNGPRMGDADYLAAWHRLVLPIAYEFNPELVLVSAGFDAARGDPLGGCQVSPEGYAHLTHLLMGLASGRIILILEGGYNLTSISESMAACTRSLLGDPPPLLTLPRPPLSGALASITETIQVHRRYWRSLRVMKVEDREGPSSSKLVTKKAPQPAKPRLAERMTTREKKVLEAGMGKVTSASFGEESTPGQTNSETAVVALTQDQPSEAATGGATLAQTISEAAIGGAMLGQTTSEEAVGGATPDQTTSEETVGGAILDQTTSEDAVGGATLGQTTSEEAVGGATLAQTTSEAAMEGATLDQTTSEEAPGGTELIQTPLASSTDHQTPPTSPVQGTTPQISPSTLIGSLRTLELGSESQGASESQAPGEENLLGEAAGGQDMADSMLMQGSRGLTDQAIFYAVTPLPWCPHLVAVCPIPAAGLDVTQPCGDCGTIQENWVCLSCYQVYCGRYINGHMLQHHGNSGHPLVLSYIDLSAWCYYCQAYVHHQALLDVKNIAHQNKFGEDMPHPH

[20] = test system: HeLa; test: Prodrug conversion in human HeLa cells assessed as (E)-4-((3-(3-(N-phenylsulfamoyl)phenyl)acrylamidooxy)methyl)phenylboronic acid level after 1 day by UHPLC-MS/MS analysis; format: ADME, cell-based; conditions: 24 h; procedure, shortened: as §1
[21] = test system: HeLa; test: Prodrug conversion in human HeLa cells assessed as belinostat level after 5 days by UHPLC-MS/MS analysis; format: ADME, cell-based; conditions: 120 h; procedure, shortened: as §1
[22] = test system: MDA-MB-231; test: Antiproliferative activity against human MDA-MB-231 cells after 72 hrs by resazurin dye based fluorescence assay; format: functional, cell-based; conditions: MDA-MB-231, 72 h

Drug uptake [1]: 57 ng/g | Drug metabolism [2]: 28.5 ng/mL | Drug metabolism [3]: 27.8 ng/mL | IC50 [4]: 0.453 µM | Drug metabolism [5]: 20.3 ng/mL | Drug metabolism [6]: 8.4 ng/mL | Drug metabolism [7]: 3.8 ng/mL | Drug metabolism [8]: 49.6 ng/mL | Drug metabolism [9]: 6.6 ng/mL | Drug metabolism [12]: 30.7 ng/mL | Drug metabolism [14]: 7.8 ng/mL | Drug metabolism [15]: 144.9 ng/mL | Drug metabolism [17]: 147.4 ng/mL | Drug metabolism [18]: 27.7 ng/mL | EC50 [19]: 20.2 µM | Drug metabolism [20]: 282.7 ng/mL | Drug metabolism [21]: 3.7 ng/mL | IC50 [22]: 0.303 µM
SMILES: CC1(C)OB(c2ccc(CONC(=O)/C=C/c3cccc(S(=O)(=O)Nc4ccccc4)c3)cc2)OC1(C)C
Activity [10]: Non-Toxic | inhibition in vivo at 10 mg/kg [11]: 85.4% | Activity [13]: 153 mm3 | T/C [16]: 14.6%
